Measured values from ChEMBL document CHEMBL1125422, “Low molecular weight proteins as carriers for renal drug targeting. Preparation of drug-protein conjugates and drug-spacer derivatives and their catabolism in renal cortex homogenates and lysosomal lysates” (J Med Chem, 1992).
Peptide text beside a SMILES is read from it. * marks the point of attachment. Cbz = O=C(OCc1ccccc1)*

What was measured:
Rattus norvegicus [1] = organism: Rattus norvegicus; assay: (§1) Lysozyme-conjugated prodrugs: in vitro stability at pH 7.4; format: functional
Summary of the method: (§2)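 Conjugate incubated 24 h in pH 5.0 buffer, pH 7.4 buffer, or plasma buffered at pH 7.4. Samples were deproteinized with ACN, MeOH or 2 N HCl, centrifuged, and analyzed by RP-HPLC against an internal standard. Release is % parent drug = parent/(parent + derivative) from IS-normalized peak-area ratios, mean of at least two separate incubations.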

Rattus norvegicus [2] = organism: Rattus norvegicus; assay: (§3) Lysozyme-conjugated prodrugs: in vitro stability at pH 5; format: functional; summary of the method: as §2
Rattus norvegicus [3] = organism: Rattus norvegicus; assay: as §1; format: functional; summary of the method: as §2; remark: listed apart in the source
Rattus norvegicus [4] = organism: Rattus norvegicus; assay: as §3; format: ADME; summary of the method: as §2

Drug release (Rattus norvegicus [4]) [%] | SMILES | Drug release (Rattus norvegicus [1]) [%] | Drug release (Rattus norvegicus [2]) [%] | Drug release (Rattus norvegicus [3]) [%]
0 | N=C(N)NCCC[C@H](NC(=O)c1ccccc1)C(=O)O | 0 | 0 | 0
0 | O=C(N[C@@H](Cc1c[nH]c2ccccc12)C(=O)O)c1ccccc1 | 0 | 0 | 0
0 | COc1ccc2c(c1)c(CC(=O)N[C@@H](Cc1ccccc1)C(=O)O)c(C)n2C(=O)c1ccc(Cl)cc1 | 0 | 0 | 0
0 | COc1ccc2c(c1)c(CC(=O)NCC(=O)O)c(C)n2C(=O)c1ccc(Cl)cc1 | 0 | 0 | 0
0 | CC(C)C[C@H](N)C(=O)Nc1nc2nc(N)nc(N)c2nc1-c1ccccc1 | 0 | <5 | <5
0 | COc1ccc2cc(C(C)C(=O)N[C@@H](Cc3ccccc3)C(=O)O)ccc2c1 (stereo not given in full) | 0 | 0 | 0
0 | COc1ccc2c(c1)c(CC(=O)N[C@@H](Cc1c[nH]c3ccccc13)C(=O)O)c(C)n2C(=O)c1ccc(Cl)cc1 | 0 | 0 | 0
0 | O=C(N[C@@H](Cc1ccc(O)cc1)C(=O)O)c1ccccc1 | 0 | 0 | 0
0 | COc1ccc2c(c1)c(CC(=O)N[C@@H](CCC(=O)O)C(=O)O)c(C)n2C(=O)c1ccc(Cl)cc1 | 0 | 0 | 0
0 | COc1ccc2cc(C(C)C(=O)N[C@@H](CC(C)C)C(=O)NCC(=O)NCC(=O)O)ccc2c1 (stereo in doubt; 1o) | 0 | 0 | 0
0 | COc1ccc2cc(C(C)C(=O)N[C@H](C(=O)O)C(C)C)ccc2c1 (stereo not given in full) | 0 | 0 | 0
0 | O=C(O)CC[C@H](NC(=O)c1ccccc1)C(=O)O | 0 | 0 | 0
0 | COc1ccc2cc(C(C)C(=O)NCC(=O)O)ccc2c1 (stereo not given) | 0 | 0 | 0
0 | C[C@H](NC(=O)OCc1ccccc1)C(=O)N1CCC[C@H]1C(=O)N[C@@H](Cc1ccccc1)C(=O)O (Cbz-Ala-Pro-Phe-OH) | 0 | 0 | 96
0 | O=C(N[C@@H](Cc1ccccc1)C(=O)O)c1ccccc1 | 0 | 0 | 0
0 | COc1ccc2cc(C(C)C(=O)N[C@@H](CCCN=C(N)N)C(=O)O)ccc2c1 (stereo not given in full) | 0 | 0 | 0
0 | CC(C)C[C@H](N)C(=O)Nc1nc(N)c2nc(-c3ccccc3)c(N)nc2n1 | 0 | <5 | <5
0 | COc1ccc2cc(C(C)C(=O)N[C@@H](CC(C)C)C(=O)O)ccc2c1 (stereo not given in full) | 0 | 0 | 0
0 | COc1ccc2c(c1)c(CC(=O)N[C@@H](CC(C)C)C(=O)O)c(C)n2C(=O)c1ccc(Cl)cc1 | 0 | 0 | 0
0 | NCCCC[C@H](NC(=O)c1ccccc1)C(=O)O | 0 | 0 | 0
